Results published in ChEMBL document CHEMBL1125771, “Synthesis, activation, and cytotoxicity of aldophosphamide analogues” (J Med Chem, 1991).

Tests used:
P388 [1] = assay: In vitro antitumor activity against wild-type P388/0 cells; assay type: functional, Mus musculus
How it was run: (§1)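 Clonogenic survival assay in wild-type or cyclophosphamide-resistant L1210 and P388 cells with 1-h drug exposure. LC99 is the concentration that lowers colony formation to 1% of control. It comes from linear regression of log surviving fraction vs concentration over the linear portion, using at least three determinations. Standard errors are within ±10%.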

L1210 [2] = assay: In vivo antitumor activity against intraperitoneal murine wild type L1210 Leukemia cells at 170 umol/kg; assay type: functional, Mus musculus
P388 [3] = assay: In vitro antitumor activity against cyclophosphamide-resistant P388/CP cells; assay type: functional, Mus musculus; how it was run: as §1
P388 [4] = assay: Ratio of resistance factor LC99 […] to that of LC99 […]; assay type: functional, Mus musculus
How it was run: (§2)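 Resistance factor is LC99 in the cyclophosphamide-resistant line divided by LC99 in the wild-type line. Each LC99 is from a clonogenic assay with 1-h drug exposure: the concentration that reduces colonies to 1% of control, by linear regression of log survival vs concentration from at least three determinations.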

L1210 [5] = assay: In vivo antitumor activity against intraperitoneal murine wild type L1210 Leukemia cells at 510 umol/kg; assay type: functional, Mus musculus
L1210 [6] = assay: In vivo antitumor activity against intraperitoneal murine wild type L1210 Leukemia cells at 340 umol/kg; assay type: functional, Mus musculus
L1210 [7] = assay: In vitro antitumor activity against cyclophosphamide-resistant L1210/CP cells; assay type: functional, Mus musculus; how it was run: as §1
L1210 [8] = assay: Ratio of resistance factor LC99 […] to that of LC99 […]; assay type: functional, Mus musculus; how it was run: as §2
L1210 [9] = assay: In vitro antitumor activity against wild-type L1210/0 cells; assay type: functional, Mus musculus; how it was run: as §1
[10] = Hydrolysis rate constant at pH 7.4 and 12.5 mM HEPES buffer; assay type: ADME
How it was run: (§3)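 Spectrophotometric hydrolysis assay of model perhydrooxazines at 37 °C. Buffer strength was varied by mixing a stock of 0.25 M HEPES, phenol red (10 mg/100 mL) and KCl (μ = 0.20) with a matching stock that lacked HEPES. Substrate was added in DMSO (1:4 v/v) at a perhydrooxazine:buffer molar ratio of 0.1, with DMSO in the reference cell. The phenol red absorbance rise at 560 nm was read over 1 h. k came from the slope of ln(A∞ − At) vs time.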

[11] = Hydrolysis rate constant at pH 6.8 and 25 mM HEPES buffer; assay type: ADME; how it was run: as §3
[12] = Hydrolysis rate constant at pH 7.4 and 50 mM HEPES buffer; assay type: ADME; how it was run: as §3
[13] = Hydrolysis rate constant at pH 7 and 25 mM HEPES buffer; assay type: ADME; how it was run: as §3
[14] = Hydrolysis rate constant at pH 7.8 and 25 mM HEPES buffer; assay type: ADME; how it was run: as §3
[15] = Hydrolysis rate constant at pH 7.4 and 25 mM HEPES buffer; assay type: ADME; how it was run: as §3

Row | khydr [10] [min⁻¹] | khydr [11] [min⁻¹] | khydr [12] [min⁻¹] | khydr [13] [min⁻¹] | khydr [14] [min⁻¹] | khydr [15] [min⁻¹] | Structure (SMILES) | LC99 (P388 [1]) [µM] | T/C (L1210 [2]) [%] | LC99 (P388 [3]) [µM] | RF (P388 [4]) | T/C (L1210 [5]) [%] | T/C (L1210 [6]) [%] | LC99 (L1210 [7]) [µM] | RF (L1210 [8]) | LC99 (L1210 [9]) [µM]
1 |  |  |  |  |  |  | CC1CC(C)(C)NC(CC(OP(=O)(N(CCCl)CCCl)N(CCCl)CCCl)c2ccccc2)O1 (stereo unspecified) | 2 | 125 | 2 | 1 | 170 | 150 | 3 | 1.5 | 2
2 |  |  |  |  |  |  | CCN(CC)P(=O)(OCCC1NC(C)(C)CC(C)O1)N(CC)CC (stereo unspecified) | >200 |  | >200 |  |  |  | >200 |  | >200
3 |  |  |  |  |  |  | CC1CC(C)(C)NC(CC(OP(N)(=O)N(CCCl)CCCl)c2ccccc2)O1 (stereo unspecified) | 7 | 125 | 10 | 1.4 |  | 125 | 14 | 1.1 | 13
4 | 0.0086 | 0.0042 | 0.0095 | 0.0065 | 0.0082 | 0.0094 | C[C@@H]1CC(C)(C)N[C@H](CCc2ccccc2)O1 |  |  |  |  |  |  |  |  | 
5 |  |  |  |  |  |  | CC1CC(C)(C)NC(CCOP(=O)(N(CCCl)CCCl)N(CCCl)CCCl)O1 (stereo unspecified) | 5 |  | 10 | 2 |  |  | 19 | 2.7 | 7
6 |  |  |  |  |  |  | CC1CC(C)(C)NC(CC(OP(=O)(N(CCCl)CCCl)N2CCOCC2)c2ccccc2)O1 (stereo unspecified) | 16 | 100 | 22 | 1.4 | 111 | 100 | 38 | 1.4 | 28
7 | 0.0088 |  | 0.0086 |  |  | 0.0085 | CC[C@H]1NC(C)(C)C[C@@H](C)O1 |  |  |  |  |  |  |  |  | 
8 |  |  |  |  |  |  | CCN(CC)P(N)(=O)OC(CC1NC(C)(C)CC(C)O1)c1ccccc1 (stereo unspecified) | >200 |  | >200 |  |  |  | >200 |  | >200
9 |  |  |  |  |  |  | CC1CC(C)(C)NC(CCOP(=O)(N(CCCl)CCCl)N2CCOCC2)O1 (stereo unspecified) | 56 |  | 117 | 2.1 | 113 | 113 | 150 | 1.8 | 84
10 |  |  |  |  |  |  | CC1CC(C)(C)NC(CCOP(N)(=O)N(CCCl)CCCl)O1 (stereo unspecified) | 19 | 144 | 92 | 4.8 | 167 | 144 | 145 | 6.9 | 21
